Results: ChEMBL document CHEMBL1148785, “Second generation tetrahydroquinoline-based protein farnesyltransferase inhibitors as antimalarials” (J Med Chem, 2007)

Legend:
Plasmodium falciparum [1] = assay: Inhibition of Plasmodium falciparum protein farnesyltransferase at 50 nM by scintillation proximity assay
Plasmodium falciparum [2] = assay: Inhibition of Plasmodium falciparum protein farnesyltransferase at 5 nM by scintillation proximity assay
Plasmodium falciparum [3] = assay: Inhibition of Plasmodium falciparum protein farnesyltransferase at 0.5 nM by scintillation proximity assay
Plasmodium falciparum [4] = assay: Antimalarial activity against Plasmodium falciparum 3D7; type: functional; conditions: Plasmodium falciparum, 3D7; read-out: ED50 (the source's name)
In short: (§1)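 Asynchronous culture in type A+ erythrocytes at 0.5% parasitemia and 0.5% hematocrit, grown in RPMI-1640 with 20% heat-inactivated human A+ plasma. Compound was serially diluted from a top final 5 µM, with DMSO vehicle as 100% growth. Plates ran 48 h at 37 °C under 5% CO2/5% O2/90% N2, then [3H]-hypoxanthine (0.3 µCi) for 24 h. Filter-harvested counts were corrected for the uninfected-RBC background. ED50 by linear regression; duplicates averaged.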

Plasmodium falciparum [5] = assay: Antimalarial activity against Plasmodium falciparum K1; type: functional; conditions: Plasmodium falciparum, K1; read-out: ED50 (the source's name); in short: as §1

Structure (SMILES)	inhibition (Plasmodium falciparum [1])	inhibition (Plasmodium falciparum [2])	inhibition (Plasmodium falciparum [3])	EC50 (Plasmodium falciparum [4])	EC50 (Plasmodium falciparum [5])
Cn1cncc1CN1CC(N(CC2CCN(C(=O)N3CCCCC3)CC2)S(=O)(=O)c2ccccn2)Cc2cc(C#N)ccc21 (stereo not given)	94%	14%	62%	140 nM	200 nM
Cn1cnc(S(=O)(=O)N(CCN2CCCCC2)C2Cc3cc(C#N)ccc3N(Cc3cncn3C)C2)c1 (stereo not given)	93%	62%	9%	200 nM	300 nM
Cn1cnc(S(=O)(=O)N(CCCN)C2Cc3cc(C#N)ccc3N(Cc3cncn3C)C2)c1 (stereo not given)	60%	5%	5%	> 5000 nM	4600 nM
COC(=O)c1ccsc1S(=O)(=O)N(CC1CCN(C(=O)OC)CC1)C1Cc2cc(C#N)ccc2N(Cc2cncn2C)C1 (stereo not given)	92%	61%	10%	2300 nM	1900 nM
Cn1cncc1CN1CC(N(CC2CCN(C(=O)OCc3ccccc3)CC2)S(=O)(=O)c2ccccn2)Cc2cc(C#N)ccc21 (stereo not given)	98%	13%	66%	550 nM	650 nM
Cn1cnc(S(=O)(=O)N(Cc2ccc3cccnc3c2)C2Cc3cc(C#N)ccc3N(Cc3cncn3C)C2)c1 (stereo not given)	99%	91%	37%	210 nM	600 nM
Cn1cnc(CN2CC(N(Cc3ccc(S(C)(=O)=O)cc3)S(=O)(=O)c3cn(C)cn3)Cc3cc(-c4ccccc4)ccc32)c1 (stereo not given)	98%	84%	32%	270 nM	450 nM
Cn1cncc1CN1CC(N(CC2CCN(C(=O)CNC(=O)OC(C)(C)C)CC2)S(=O)(=O)c2ccccn2)Cc2cc(C#N)ccc21 (stereo not given)	88%	15%	37%	750 nM	690 nM
Cn1cncc1CN1CC(N(CCCCON2C(=O)c3ccccc3C2=O)S(=O)(=O)c2ccccn2)Cc2cc(C#N)ccc21 (stereo not given)	84%	32%	0%	2150 nM	1420 nM
Cn1cnc(S(=O)(=O)N(CCCCON2C(=O)c3ccccc3C2=O)C2Cc3cc(C#N)ccc3N(Cc3cncn3C)C2)c1 (stereo not given)	99%	96%	57%	140 nM	100 nM
Cn1cncc1CN1CC(N(CCCCNC(=O)OC(C)(C)C)S(=O)(=O)c2ccccn2)Cc2cc(C#N)ccc21 (stereo not given)	97%	80%	24%	250 nM	375 nM
Cc1c(S(=O)(=O)N(CC2CCN(C(=O)OC(C)(C)C)CC2)C2Cc3cc(C#N)ccc3N(Cc3cncn3C)C2)ncn1C (stereo not given)	98%	87%	18%	140 nM	75 nM
Cn1cncc1CN1CC(N(CCOc2cccc3c2OCCO3)S(=O)(=O)c2ccccn2)Cc2cc(C#N)ccc21 (stereo not given)	88%	41%	10%	810 nM	1450 nM
COCCCCCN(C1Cc2cc(C#N)ccc2N(Cc2cncn2C)C1)S(=O)(=O)c1ccccn1 (stereo not given)	96%	65%	17%	189 nM	932 nM
Cn1cnc(CN2CC(NS(=O)(=O)c3ccccn3)Cc3cc(-c4ccccc4)ccc32)c1 (stereo not given)	19%	14%	11%	> 5000 nM	> 5000 nM
Cn1cncc1CN1CC(N(Cc2ccccc2F)C(=O)C2CC2)Cc2cc(C#N)ccc21 (stereo not given)	33%	0%	0%	950 nM	2000 nM
Cn1cncc1CN1CC(N(CC2CCN(C(=O)Nc3ccc(Br)cc3)CC2)S(=O)(=O)c2ccccn2)Cc2cc(C#N)ccc21 (stereo not given)	38%	0%	0%	3000 nM	2800 nM
COC(=O)N1CCC(CN(C2Cc3cc(C#N)ccc3N(Cc3cncn3C)C2)S(=O)(=O)c2cccc3nsnc23)CC1 (stereo not given)	98%	84%	20%	140 nM	160 nM
COC(=O)N1CCC(CN(C2Cc3cc(C#N)ccc3N(Cc3cncn3C)C2)S(=O)(=O)c2cccc3cccnc23)CC1 (stereo not given)	95%	80%	24%	260 nM	400 nM
Cn1cnc(S(=O)(=O)N2CCC(CN(C3Cc4cc(C#N)ccc4N(Cc4cncn4C)C3)S(=O)(=O)c3ccccn3)CC2)c1 (stereo not given)	92%	20%	60%	700 nM	650 nM
Cn1cncc1CN1CC(N(Cc2ccc(S(C)(=O)=O)cc2)S(=O)(=O)c2ccccc2)Cc2cc(C#N)ccc21 (stereo not given)	99%	91%	38%	165 nM	330 nM
Cn1cnc(S(=O)(=O)N(CC(=O)O)C2Cc3cc(C#N)ccc3N(Cc3cncn3C)C2)c1 (stereo not given)	97%	81%	19%	125 nM	400 nM
Cn1cncc1CN1CC(N(Cc2ccccc2F)S(=O)(=O)c2ccccc2)Cc2cc(C#N)ccc21 (stereo not given)	86%	44%	10%	730 nM	750 nM
COc1ccc(S(=O)(=O)N(Cc2ccccc2F)C2Cc3cc(C#N)ccc3N(Cc3cncn3C)C2)cc1 (stereo not given)	66%	22%	13%	900 nM	1000 nM
Cc1oncc1S(=O)(=O)N(CC(=O)NC(C)(C)C)C1Cc2cc(C#N)ccc2N(Cc2cncn2C)C1 (stereo not given)	3%	0%	0%	> 5000 nM	> 5000 nM
Cn1cncc1CN1CC(N(CC(=O)NC(C)(C)C)S(=O)(=O)CCN)Cc2cc(C#N)ccc21 (stereo not given)	11%	10%	5%	> 5000 nM	> 5000 nM
Cc1c(S(=O)(=O)N(Cc2ccc(S(C)(=O)=O)cc2)C2Cc3cc(C#N)ccc3N(Cc3cncn3C)C2)ncn1C (stereo not given)	92%	70%	23%	320 nM	450 nM
Cn1cncc1CN1CC(N(Cc2cccc3nsnc23)S(=O)(=O)c2ccccn2)Cc2cc(C#N)ccc21 (stereo not given)	85%	31%	12%	175 nM	98 nM

Now those with a lower EC50 (Plasmodium falciparum [4]), led by results:

inhibition (Plasmodium falciparum [1])	inhibition (Plasmodium falciparum [2])	inhibition (Plasmodium falciparum [3])	EC50 (Plasmodium falciparum [4])	EC50 (Plasmodium falciparum [5])	Structure (SMILES)
98%	81%	22%	120 nM	600 nM	Cn1cncc1CN1CC(N(CCc2ccccc2F)S(=O)(=O)c2ccccn2)Cc2cc(C#N)ccc21 (stereo not given)
97%	88%	36%	75 nM	60 nM	Cn1cc(S(=O)(=O)N(Cc2ccc(S(C)(=O)=O)cc2)C2Cc3cc(C#N)ccc3N(Cc3cncn3C)C2)cn1 (stereo not given)
99%	93%	36%	71 nM	75 nM	Cn1cnc(S(=O)(=O)N(Cc2ccccc2C(F)(F)F)C2Cc3cc(C#N)ccc3N(Cc3cncn3C)C2)c1 (stereo not given)
95%	66%	18%	55 nM	75 nM	COC(=O)N1CCC(CN(C2Cc3cc(C#N)ccc3N(Cc3cncn3C)C2)S(=O)(=O)c2sccc2C)CC1 (stereo not given)
98%	82%	19%	51 nM	210 nM	Cn1cncc1CN1CC(N(Cc2ocnc2-c2ccccc2)S(=O)(=O)c2ccccn2)Cc2cc(C#N)ccc21 (stereo not given)
98%	93%	43%	50 nM	70 nM	COC(=O)N1CCC(CN(C2Cc3cc(C#N)ccc3N(Cc3cncn3C)C2)S(=O)(=O)c2ccccc2)CC1 (stereo not given)
100%	31%	92%	50 nM	60 nM	C=C(C)C(=O)N1CCC(CN(C2Cc3cc(C#N)ccc3N(Cc3cncn3C)C2)S(=O)(=O)c2ccccn2)CC1 (stereo not given)
99%	31%	91%	35 nM	65 nM	Cn1cncc1CN1CC(N(CC2CCN(C(=O)N3CCCC3)CC2)S(=O)(=O)c2ccccn2)Cc2cc(C#N)ccc21 (stereo not given)
95%	68%	6%	18 nM	45 nM	COC(=O)N(C)CCCN(C1Cc2cc(C#N)ccc2N(Cc2cncn2C)C1)S(=O)(=O)c1ccccn1 (stereo not given)
99%	96%	68%	13 nM	20 nM	Cn1cncc1CN1CC(N(CCn2cccn2)S(=O)(=O)c2ccccn2)Cc2cc(C#N)ccc21 (stereo not given)
100%	35%	94%	13 nM	11.5 nM	CN(C)C(=O)N1CCC(CN(C2Cc3cc(C#N)ccc3N(Cc3cncn3C)C2)S(=O)(=O)c2ccccn2)CC1 (stereo not given)
95%	91%	67%	12 nM	16 nM	Cn1cncc1CN1CC(N(CCn2ccnc2)S(=O)(=O)c2ccccn2)Cc2cc(C#N)ccc21 (stereo not given)
99%	99%	72%	3 nM	1.6 nM	COC(=O)N1CCC(CN(C2Cc3cc(C#N)ccc3N(Cc3cncn3C)C2)S(=O)(=O)c2cncn2C)CC1 (stereo not given)
